# High-throughput results from PubChem BioAssay.
# Measles CPE: compounds protecting cells from measles virus cytopathic effect, primary screen, measles RdRp inhibitor project, single point, MLSMR library, absorbance; Measles virus-infected cells, CPE protection; protection (pct of control), % at 4 µM; 140,000 tested, 1.5% active; in the data active = protection mostly above about 24%, no sharp cut-off; inactive = mostly below about 26%
# Yeast life ext: compounds extending yeast replicative lifespan, primary screen, S. cerevisiae, OD615; 130,000 tested, 0.68% active; S. cerevisiae growth with nicotinamide; deaD strain in restrictive glucose medium; inhibition of the nicotinamide effect, % at 10 µM;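 active = inhibition above a set limit, placed 3 SD over the median of all compounds, cut at about 26% in these data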;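 also: 0% = nicotinamide-treated wells and 100% = cells grown without nicotinamide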
#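 assay system = DeaD-strain S. cerevisiae | measured by = absorbance at 615 nm | probe or stimulus = nicotinamide 1.5 mM | buffer or medium = CSMM-D glucose medium, restrictive | times = 48 h at 30 °C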
# Arbovirus anti: antivirals against arbovirus infection, primary screen, cell-based, full library, 10K replicate subset; arbovirus infection cell-based antiviral screen; inhibition, % at 10 µM; 200,000 tested, 0.37% active; AID 1251, 2008; in the data active = inhibition above about 30%
# Yeast growth inh: growth inhibitors of yeast BB579 in restrictive medium, primary screen, yeast lifespan-shortening project, S. cerevisiae. OD615, 48 h. inhibition, % at 10 µM. 140,000 tested, 0.51% active. AID 804, 2007;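 active = inhibition above a set limit, 3 SD over the mean compound inhibition, cut at about 44% in these data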
#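 controls = amphotericin B 10 µg/mL, positive | assay system = DeaD yeast strain BB579 | schedule = 48 h compound exposure at 30 °C after 4 h preincubation | detection = OD615 turbidity measurement | medium = restrictive CSMM-D medium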
# Rad51 HR inh: human RAD51 strand exchange inhibitors, primary screen, biochemical, fluorescence | hRad51 DNA strand exchange, fluorescence dequenching | inhibition, % at 10 µM | 200,000 tested, 0.085% active | AID 1385, 2008;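 active = inhibition above 40% at the single screening dose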;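 also: 0% = DMSO control wells and 100% = blanks with heterologous ssDNA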
# Target sequence (Q06609 whole entry, looked up): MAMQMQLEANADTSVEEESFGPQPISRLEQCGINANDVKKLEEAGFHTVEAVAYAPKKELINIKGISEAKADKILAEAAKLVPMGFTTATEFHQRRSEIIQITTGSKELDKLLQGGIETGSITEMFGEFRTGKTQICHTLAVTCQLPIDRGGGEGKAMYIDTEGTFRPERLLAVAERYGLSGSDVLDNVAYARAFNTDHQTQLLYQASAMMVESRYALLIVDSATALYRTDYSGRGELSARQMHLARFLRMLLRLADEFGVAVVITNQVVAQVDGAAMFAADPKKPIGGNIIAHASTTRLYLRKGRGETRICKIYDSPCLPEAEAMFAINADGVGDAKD
#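 material = hRad51 filaments on single-stranded DNA | timing = filaments 15 min 37 °C, then compound 30 min | signal = FRET fluorescence dequenching, excitation 485 nm, emission 520 nm | benchmarks = control wells and blank wells on each plate | evaluation = percent inhibition relative to plate controls and blanks | compound = 10 µM final, single point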
# Efa HMGR inh: inhibitors of E. faecalis class II HMGR, primary screen, biochemical, Enterococcus faecalis; HMG-CoA reductase (Enterococcus faecalis, mvaE); purified E. faecalis HMGR, NADPH absorbance 340 nm kinetic; inhibition, % at 10 µM; 190,000 tested, 0.41% active;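 active = inhibition above a set limit, the median over all tested compounds plus 3 SD, cut at about 9.5% in these data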;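 also: enzyme runs in reverse so mevalonate oxidation gives rising NADPH absorbance; 0% = complete reaction with DMSO and 100% = background rate lacking mevalonate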
# Active calls of the source: *; . = no result given. Shown are actives, neighbours in structure and some others; about 2.4% of the full set was active somewhere.
SMILES,Measles CPE,Yeast life ext,Arbovirus anti,Yeast growth inh,Rad51 HR inh,Efa HMGR inh
O=C(NCc1cccnc1)c1cccc2c1C(=O)N(C1CCCCC1)C2,4.7,52.2*,-3.8,-44.3,.,-7.5
CCn1c(SCC(=O)Nc2nc(-c3ccc(C)cc3)cs2)nnc1-c1ccccc1O,31.9*,-7.9,-11.5,-54.1,8.4,-6.1
CCOC(=O)c1nnn(-c2ccc(OC)cc2)c1N,19.0,.,5.4,-26.6,0.3,15.5*
O=C(Nc1ccc(F)c(Cl)c1)c1ccc2c(=O)n3c(nc2c1)CCCCC3,4.7,-5.7,1.2,-17.1,-5.0,3.2
OC(CN1CCN(c2ccccn2)CC1)Cn1c2ccc(Cl)cc2c2cc(Cl)ccc21 (configuration not stated),9.6,-26.8,-26.8,99.3*,-2.2,6.2
O=C(Nc1ccc(N2CCOCC2)cc1)c1nc2ccccc2s1,.,.,.,.,20.9,.
CCCCn1c(Nc2ccccc2)nc2ccccc21,0.9,1.5,2.3,-54.1,6.0,-3.4
O=C(N/N=C/c1cc2c3c(c1O)CCCN3CCC2)c1ccccc1O,6.6,2.4,-39.9,62.4*,-15.8,-1.3
Cc1ccc(N/N=C/c2cccnc2)cc1,4.9,-7.7,-34.3,92.1*,8.3,-0.7
O=C(C[n+]1cccc2ccccc21)c1ccccc1,11.4,4.2,7.2,-19.8,10.2,-4.1
Cn1cc(C(=O)c2ccc(Cl)cc2)cc1-c1nc2ccccc2n1C,7.7,-28.1,5.3,-41.2,-13.8,3.9
CCc1ccc(N/C(SC)=C(/C#N)C(N)=O)cc1,39.6*,1.9,7.1,20.1,0.6,-6.7
COc1ccc(S(=O)(=O)Nc2cc(C)cc(C)n2)c2ccccc12,3.3,-12.1,23.0,-19.5,1.9,-1.8
O=C(COC(=O)c1cc(-c2ccc(F)cc2)nc2ccccc12)NCC1CCCO1 (configuration not stated),.,.,8.7,.,3.4,-7.9
COc1ccc(CCNC(=O)COc2ccc(-c3ccc(C#N)cc3)cc2)cc1,3.8,0.9,3.8,-23.3,-7.0,1.0
Cc1ccc(NS(=O)(=O)c2ccc3c(c2)oc(=O)n3C)cc1F,45.5*,-4.6,20.9,-24.8,-6.8,-3.8
Nc1nc(CN2CCN(c3ccccc3)CC2)nc(Nc2ccc(Cl)cc2)n1,.,.,-2.7,.,13.9,-5.3
CCOC(=O)C[C@H]1c2ccccc2S(=O)(=O)N1c1ccccc1,.,.,.,.,0.4,.
O=C(NCc1ccccc1F)c1ccc(S(=O)(=O)Nc2cccc(C(F)(F)F)c2)cc1,30.7*,1.2,-10.8,-13.5,-6.0,1.0
CC1(C)Cc2c(sc3nc(-c4ccccc4)oc(=O)c23)CO1,16.4,-2.4,-1.5,-22.7,.,-5.2
Cc1ccc(/C=N/n2c(-c3ccncc3)n[nH]c2=S)cc1,15.6,2.0,9.6,0.9,0.7,3.2
CCOC(=O)NC(=O)CSc1nnnn1-c1ccc(Cl)cc1,41.8,-6.6,-2.2,-25.4,3.7,-2.9
Cc1cccc(S(=O)(=O)NC(Cc2c[nH]c3ccccc23)C(=O)O)c1 (configuration not stated),22.1,-4.4,-5.3,-39.3,.,-0.6
COCCOC(=O)C1=C(C)NC(=O)NC1c1ccc(-c2cc(Cl)ccc2Cl)o1 (configuration not stated),.,.,-8.5,.,-8.3,-3.5
O=C(N/N=C/c1cccs1)[C@H]1C[C@@H]1c1ccccc1,8.7,-1.8,-4.0,-19.0,15.3,0.9
SMILES,Measles CPE,Yeast life ext,Arbovirus anti,Yeast growth inh,Rad51 HR inh,Efa HMGR inh
CC(=O)Nc1ccc(Nc2cc(C(C)C)nc3c(-c4ccccc4)c(C)nn23)cc1,.,.,.,.,10.6,.
COc1ccc(C2C(=O)c3ccccc3C2=O)c(OC)c1,2.9,2.8,2.1,-15.7,100.3*,-1.2
Cc1ccc(C2C=C(c3ccccc3)Nc3ncnn32)cc1 (configuration not stated),.,.,.,.,-1.1,.
COc1ccccc1OCCn1c(C(C)O)nc2ccccc21 (configuration not stated),75.9*,-2.6,2.8,-26.7,-0.2,-7.5
O=C(CN1C(=O)CSC1=O)Nc1ccc(C(=O)O)cc1,102.2*,-11.6,8.6,-6.4,5.7,-5.5
CSc1nc(-c2ccco2)nn1C(=O)c1ccco1,29.1,-7.6,13.7,-5.8,-3.4,-3.9
C=CCNc1oc(-c2ccc(OC)cc2)nc1C#N,3.4,-28.4,-1.7,-4.6,88.7*,-2.9
NS(=O)(=O)c1ccc(NC(=S)Nc2nn(Cc3ccc(Cl)cc3Cl)cc2Cl)cc1,10.5,13.7,15.6,-12.3,0.7,-2.8
CC(=O)OCC(=O)Nc1c(C)cc(C)cc1C,.,.,19.3,.,-10.6,-5.6
COc1ccc(NS(=O)(=O)c2ccc3oc(Nc4ccc5c(c4)OCCO5)nc3c2)cc1,92.5*,-10.3,-31.8,-79.3,4.3,0.0
CC(=O)Oc1oc(-c2ccccc2)nc1C=Nc1ccccc1,12.5,46.0*,1.9,-15.9,-5.7,-4.5
Cc1nc2ccccc2c2nc3ccccc3n12,9.0,-19.3,-7.0,91.7*,-1.6,0.7
CC(C)(C)C(=O)N1CCC[C@H]1C(O)(c1ccccc1)c1ccccc1,10.9,10.2,0.9,-26.2,-14.0,14.3*
OCC1(O)OC[C@@H](O)[C@H]1O (some centres not stated),.,.,.,.,5.1,.
S=C1NC[C@H](CC2CCCCC2)N1CC1CCCCC1,.,.,-15.2,.,-5.5,-0.4
COc1ccc(/C=C/C(=O)c2ccccc2O)cc1,5.7,-3.4,-6.6,-14.9,0.8,-4.9
CCC(C(=O)OC)n1cnc2c(nnn2-c2ccc(OC)cc2)c1=O (configuration not stated),-0.8,-12.8,2.0,-5.2,0.8,-2.9
CCN(CC)S(=O)(=O)c1cccc(C(=O)N2CC(O)CC2C(=O)O)c1 (configuration not stated),28.2*,-11.9,0.8,-33.3,5.5,-1.8
COc1ccc(-c2nnc(-c3cc(OC)c(OC)c(OC)c3)o2)cc1OC,18.0,.,38.1*,-13.0,4.5,-3.8
COc1ccc(NCc2ccc([N+](=O)[O-])s2)c(OC)c1,9.7,-7.7,-7.6,99.7*,9.1,-2.7
Cc1ccc(C(=O)c2no[n+]([O-])c2C(=O)c2ccc(C)cc2)cc1,0.1,27.2*,6.9,19.0,.,0.9
COCCN1C(=O)N[C@@H](c2ccccc2)[C@H](C(=O)OC)[C@H]1C,.,.,.,.,-4.4,.
